The array DNA melting data of Ke et al. (doi:10.1101/2024.01.08.574731)

Tests used:
[1] = folding enthalpy; higher = less favourable; fluorescence melt of hairpins on a sequencing array, two-state fit; conditions: sodium 0.088 M
Outline: (§1)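 Bootstrapped two-state fits yielded melting temperature and folding enthalpy for library hairpins. Cy3 fluorescence, with annealed Cy3 and quencher oligos, was imaged on a sequenced MiSeq flow cell in 50 mM Na-HEPES pH 8.0, 25 mM NaCl in 2.5 °C steps up to 60 °C, and normalised to pre-quench Cy3 and to control constructs. Four replicates were combined by inverse variance, and fitted temperatures were raised by 9.35 °C to match UV melts.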

[2] = melting temperature; fluorescence melt of hairpins on a sequencing array, two-state fit, raised by 9.35 °C to match UV melts; conditions: sodium 0.088 M
Outline: as §1

| Sequence | folding enthalpy [1] [kcal/mol] | Tm [2] [°C] |
| --- | --- | --- |
| GATCTATAGGTAGATC ((((((....)))))) | -32.8 | 42.2 |
| GGTTGCGAAAGCAAACC ((((((....))).))) | -20 | 61.8 |
| GCCATTGGAAACAATGAC (.(((((....))))).) | -19.1 | 38.8 |
| GACGGTGGAAACGCCGTC (((((.(....).))))) | -37.7 | 62.9 |
| GATCACATCGTGATC ((((((...)))))) | -41 | 58.3 |
| GCATGAGGAAACTCATGC (((((((....))))))) | -40.3 | 65.3 |
| GGTTATGGAAACATAATC (.(((((....))))).) | -31.2 | 36 |
| GATCCGGAGCGGATC ((((((...)))))) | -33.3 | 56.1 |
| GTGCTTGGAAACGAGTAC ((.((.(....).)).)) | -19.3 | 35 |
| GATCCACTAATGGATC ((((((....)))))) | -32.7 | 49.8 |
| GCACGGGGAAACCCACGC ((..(((....)))..)) | -23.9 | 41.5 |
| GTGGCCGGAAACGGCTGC (..((((....))))..) | -13 | 51.9 |
| GATCAAGTTTTGATC ((((((...)))))) | -29.4 | 45.4 |
| GAGCGAGCGAAAGCTCTC (((..(((....)))))) | -8.27 | 35.5 |
| GACCCGCGAAAGCGTGTC (((.(((....))).))) | -24 | 52.6 |
| GGGTACGCGAAAGCGCCC (((..(((....)))))) | -16.3 | 47.2 |
| GTCCTCGAAAGAGGCGAC ((((((....)))..))) | -17 | 50.9 |
| GTTGCGCGAAAGCGAAAC (((.(((....))).))) | -27.8 | 59.5 |
| GTGGTTACGAAAGTACAC (((..(((....)))))) | -20.7 | 35.5 |
| GATCTATACTAGATC ((((((...)))))) | -32.6 | 40.6 |
| GCCTGGCGAAAGCTTGGC (((..((....))..))) | -26.5 | 59.4 |
| GATCCTCAAAGGATC ((((((...)))))) | -32.1 | 50.6 |
| GCGTAGCGAAAGCTGTGC ((..(((....)))..)) | -10 | 46.1 |

| Sequence | folding enthalpy [1] [kcal/mol] | Tm [2] [°C] |
| --- | --- | --- |
| GCATGGGGAAACTCATGC (((((.(....).))))) | -40.3 | 51.9 |
| GATCGCCAGCGCGATC ((((((....)))))) | -33.3 | 63.7 |
| GCACATGGAAACATGTAC (.(((((....))))).) | -17 | 37.4 |
| GATCAAATCGTTGATC ((((((....)))))) | -30.6 | 42.4 |
| GGTCACGAAAGTGATACC ((((((....)))..))) | -11.7 | 44.7 |
| GCACAGCGAAAGCTCGGC ((..(((....)))..)) | -15.2 | 38.4 |
| GAGCTCCGAAAGGATCTC (((.(((....))).))) | -25 | 46.4 |
| GCGGAACCCCGC ((((....)))) | -21 | 51.3 |
| GTGACCGAAAGGTGCCAC ((((((....)))..))) | -12.1 | 30.2 |
| GTTGTTCGAAAGAAAAAC (((.(((....))).))) | -29.1 | 34.9 |
| GTTTAGCGAAAGCTTAAC (((.(((....))).))) | -22.1 | 44.1 |
| GATCCGTAGACGGATC ((((((....)))))) | -42.9 | 58.2 |
| GAATCCCGAAAGGGTTTC (((.(((....))).))) | -23.6 | 45.6 |
| GGGTCTGGAAACAGACCC (((((((....))))))) | -36.1 | 68.8 |
| GACTCCACGAAAGTGGTC (((..(((....)))))) | -8.79 | 29.5 |
| GATCTGCAACCAGATC ((((((....)))))) | -31.7 | 46.2 |
| GCGGACGAAAGTCATCGC ((((((....)))..))) | -25.7 | 50.1 |
| GTCAAAACGAAAGTTGAC (((..(((....)))))) | -24.4 | 40.5 |
| GGACGCACGAAAGTGTCC (((..(((....)))))) | -21.4 | 47 |
| GATCCGAGTCGGATC ((((((...)))))) | -35 | 59.5 |
| GATCTTTCTAAAGATC ((((((....)))))) | -37.7 | 47.3 |
| GTATTACGAAAGTATTAC (((.(((....))).))) | -28.4 | 34.8 |
| GATTCCGAAAGGATGATC ((((((....)))..))) | -21.8 | 31.8 |

| Sequence | folding enthalpy [1] [kcal/mol] | Tm [2] [°C] |
| --- | --- | --- |
| GTGAGCGAAAGCTGTCAC ((((((....)))..))) | -14.3 | 40.2 |
| GCAAGGGGAAACTCTTGC (((((.(....).))))) | -45.3 | 50.1 |
| GTATGAGGAAACTCACAC ((.((((....)))).)) | -14.5 | 29.4 |
| CGGAGTCGGAAACGACCG (((..(((....)))))) | -15.9 | 41.3 |
| GATCTCACGTGAGATC ((((((....)))))) | -54.2 | 55.1 |
| GGGAGTGGAAACACTTCC ((.((((....)))).)) | -36.2 | 50.5 |
| GAATCCGAAAGGAATTC ((((((....))).))) | -23.6 | 39.7 |
| GTCAGCCCGAAAGGGGAC (((..(((....)))))) | -13.7 | 42.4 |
| GGGATTGGAAACAGTTCC ((.(.((....)).).)) | -16.6 | 34.3 |
| GGGATCGGAAACGATTCC ((.((((....)))).)) | -40.7 | 53.5 |
| GCGTGGCGAAAGCCCTGC ((..(((....)))..)) | -18.3 | 47.2 |
| GTACTTGGAAACAAGTAC (((((((....))))))) | -33.5 | 56 |
| GGGGAGGCGAAAGCCCCC (((..(((....)))))) | -14.2 | 64.5 |
| GCTAAGCGAAAGCCTGGC ((.(.((....)).).)) | -17.9 | 35.5 |
| GACCGGGGAAACCCGACC (..((((....))))..) | -11.4 | 30 |
| GAACCTGGAAACAGGCTC ((.((((....)))).)) | -18.9 | 40 |
| GCATGTGGAAACATATGC ((((.((....)).)))) | -30.9 | 49.5 |
| GACCACGGAAACACGGTC ((((..(....)..)))) | -30.3 | 35.3 |
| GCGTGCAGACGC ((((....)))) | -20.4 | 62.5 |
| GCCTTGCGAAAGCAGGC (((.(((....)))))) | -24 | 66.7 |
| GCACCGCGAAAGCGCTGC (((.(((....))).))) | -31.9 | 50.3 |
| GTGGTACCGAAAGGTCAC (((..(((....)))))) | -18.4 | 38.4 |
| GATCGTATATACGATC ((((((....)))))) | -35.1 | 56.6 |
